Tests used:
[1] = target: Dual specificity protein kinase CLK1 (Homo sapiens) (UniProt P49759); assay: Inhibition of human recombinant CLK1 at 500 nM related to control ULK1
[2] = target: RAC-alpha serine/threonine-protein kinase (Homo sapiens) (UniProt P31749); assay: Inhibition of human recombinant AKT1 at 500 nM related to control ULK1
[3] = target: Glycogen synthase kinase-3 alpha (Homo sapiens) (UniProt P49840); assay: Inhibition of human recombinant GSK3A at 500 nM related to control ULK1
[4] = target: Ephrin type-A receptor 2 (Homo sapiens) (UniProt P29317); assay: Inhibition of human recombinant EphA2 at 500 nM in presence of ATP by radiometric assay relative to control
[5] = target: Serine/threonine-protein kinase 38-like (Homo sapiens) (UniProt Q9Y2H1); assay: Inhibition of human recombinant NDR2 at 500 nM related to control ULK1
[6] = target: T1, Tyrosine-protein kinase JAK3 (Homo sapiens) (UniProt P52333); assay: Inhibition of human recombinant JAK3 at 500 nM related to control ULK1
T1 sequence (whole entry): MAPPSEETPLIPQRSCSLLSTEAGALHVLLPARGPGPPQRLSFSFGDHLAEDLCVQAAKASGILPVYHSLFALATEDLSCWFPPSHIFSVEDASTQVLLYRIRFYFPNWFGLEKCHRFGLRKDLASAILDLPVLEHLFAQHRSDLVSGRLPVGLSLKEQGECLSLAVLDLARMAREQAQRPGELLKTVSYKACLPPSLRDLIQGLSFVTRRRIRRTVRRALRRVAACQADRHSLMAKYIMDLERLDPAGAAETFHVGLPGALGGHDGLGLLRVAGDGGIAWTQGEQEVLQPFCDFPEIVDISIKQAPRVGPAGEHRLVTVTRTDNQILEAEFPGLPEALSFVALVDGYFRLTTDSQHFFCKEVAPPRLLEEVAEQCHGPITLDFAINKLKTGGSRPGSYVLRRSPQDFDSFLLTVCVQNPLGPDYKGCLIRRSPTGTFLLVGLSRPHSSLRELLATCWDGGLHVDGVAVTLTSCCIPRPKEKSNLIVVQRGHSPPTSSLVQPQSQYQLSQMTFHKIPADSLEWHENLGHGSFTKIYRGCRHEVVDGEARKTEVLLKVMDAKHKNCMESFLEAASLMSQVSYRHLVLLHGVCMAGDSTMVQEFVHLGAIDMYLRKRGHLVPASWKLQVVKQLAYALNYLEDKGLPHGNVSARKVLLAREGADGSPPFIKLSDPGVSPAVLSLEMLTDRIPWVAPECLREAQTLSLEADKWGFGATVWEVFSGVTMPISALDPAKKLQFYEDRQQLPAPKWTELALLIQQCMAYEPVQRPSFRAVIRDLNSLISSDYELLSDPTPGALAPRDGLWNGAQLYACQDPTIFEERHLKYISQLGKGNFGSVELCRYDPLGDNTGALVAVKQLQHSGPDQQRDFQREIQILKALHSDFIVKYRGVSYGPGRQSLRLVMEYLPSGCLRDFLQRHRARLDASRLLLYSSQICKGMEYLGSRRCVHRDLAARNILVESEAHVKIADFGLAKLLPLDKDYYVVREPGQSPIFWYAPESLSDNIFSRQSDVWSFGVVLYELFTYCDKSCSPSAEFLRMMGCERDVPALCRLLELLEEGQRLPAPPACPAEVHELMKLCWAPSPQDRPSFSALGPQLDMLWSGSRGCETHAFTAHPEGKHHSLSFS

[7] = target: Dual specificity tyrosine-phosphorylation-regulated kinase 1B (Homo sapiens) (UniProt Q9Y463); assay: Inhibition of human recombinant DYRK1B at 15 nM related to control ULK1
[8] = target: T2, Serine/threonine-protein kinase NLK (Homo sapiens) (UniProt Q9UBE8); assay: Inhibition of human recombinant NLK at 15 nM in presence of ATP by radiometric assay relative to control
T2 sequence (whole entry): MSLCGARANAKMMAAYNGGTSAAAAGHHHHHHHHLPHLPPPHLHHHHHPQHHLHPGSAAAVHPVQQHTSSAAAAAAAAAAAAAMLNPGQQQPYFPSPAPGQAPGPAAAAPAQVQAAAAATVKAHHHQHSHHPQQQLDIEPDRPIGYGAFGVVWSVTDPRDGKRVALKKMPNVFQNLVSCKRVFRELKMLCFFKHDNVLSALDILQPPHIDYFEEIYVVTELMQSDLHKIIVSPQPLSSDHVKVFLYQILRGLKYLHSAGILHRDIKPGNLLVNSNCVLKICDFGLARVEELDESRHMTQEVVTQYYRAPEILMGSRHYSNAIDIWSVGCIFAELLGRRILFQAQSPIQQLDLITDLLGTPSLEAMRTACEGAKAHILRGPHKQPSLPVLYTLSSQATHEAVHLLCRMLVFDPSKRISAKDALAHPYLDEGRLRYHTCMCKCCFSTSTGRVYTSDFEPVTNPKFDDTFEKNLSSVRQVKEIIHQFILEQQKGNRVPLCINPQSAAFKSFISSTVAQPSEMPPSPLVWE

[9] = target: Serine/threonine-protein kinase PLK3 (Homo sapiens) (UniProt Q9H4B4); assay: Inhibition of human recombinant PLK3 at 15 nM in presence of ATP by radiometric assay relative to control
[10] = target: Cyclin-dependent kinase 9 (Homo sapiens) (UniProt P50750); assay: Inhibition of human recombinant CDK9 at 40 nM in presence of ATP by radiometric assay relative to control
[11] = target: T3, Aurora kinase C (Homo sapiens) (UniProt Q9UQB9); assay: Inhibition of human recombinant AurC at 40 nM related to control ULK1
T3 sequence (whole entry): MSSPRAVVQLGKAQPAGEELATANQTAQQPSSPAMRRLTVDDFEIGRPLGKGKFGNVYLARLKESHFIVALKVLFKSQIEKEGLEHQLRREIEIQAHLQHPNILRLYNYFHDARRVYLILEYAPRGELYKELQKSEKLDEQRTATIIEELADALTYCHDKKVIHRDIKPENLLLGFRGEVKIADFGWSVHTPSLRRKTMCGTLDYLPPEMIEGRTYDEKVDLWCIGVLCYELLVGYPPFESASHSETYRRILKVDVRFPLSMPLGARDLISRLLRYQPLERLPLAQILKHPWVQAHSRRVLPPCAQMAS
How it was run: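 Radiometric activity assays in a panel of 327 human recombinant kinases, each run in duplicate at one inhibitor concentration. Activity remaining is expressed as percent of vehicle control, and percent inhibition is calculated as 100% minus percent activity remaining.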

Dual specificity protein kinase CLK1 (Homo sapiens), sequence (P49759 whole entry, looked up): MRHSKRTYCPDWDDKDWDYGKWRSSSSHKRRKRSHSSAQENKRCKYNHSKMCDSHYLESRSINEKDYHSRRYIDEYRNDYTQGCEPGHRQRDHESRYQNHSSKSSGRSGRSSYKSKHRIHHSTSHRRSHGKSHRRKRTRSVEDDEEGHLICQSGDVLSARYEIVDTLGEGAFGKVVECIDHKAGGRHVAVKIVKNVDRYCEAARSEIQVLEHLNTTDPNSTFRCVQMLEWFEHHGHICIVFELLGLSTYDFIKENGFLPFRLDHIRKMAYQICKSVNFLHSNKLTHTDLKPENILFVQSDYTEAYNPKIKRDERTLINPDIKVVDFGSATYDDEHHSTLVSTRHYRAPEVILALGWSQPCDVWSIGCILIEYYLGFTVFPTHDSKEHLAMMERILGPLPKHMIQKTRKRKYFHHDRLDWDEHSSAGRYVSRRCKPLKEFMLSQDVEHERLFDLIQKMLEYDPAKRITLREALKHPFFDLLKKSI
RAC-alpha serine/threonine-protein kinase (Homo sapiens), sequence (P31749 whole entry): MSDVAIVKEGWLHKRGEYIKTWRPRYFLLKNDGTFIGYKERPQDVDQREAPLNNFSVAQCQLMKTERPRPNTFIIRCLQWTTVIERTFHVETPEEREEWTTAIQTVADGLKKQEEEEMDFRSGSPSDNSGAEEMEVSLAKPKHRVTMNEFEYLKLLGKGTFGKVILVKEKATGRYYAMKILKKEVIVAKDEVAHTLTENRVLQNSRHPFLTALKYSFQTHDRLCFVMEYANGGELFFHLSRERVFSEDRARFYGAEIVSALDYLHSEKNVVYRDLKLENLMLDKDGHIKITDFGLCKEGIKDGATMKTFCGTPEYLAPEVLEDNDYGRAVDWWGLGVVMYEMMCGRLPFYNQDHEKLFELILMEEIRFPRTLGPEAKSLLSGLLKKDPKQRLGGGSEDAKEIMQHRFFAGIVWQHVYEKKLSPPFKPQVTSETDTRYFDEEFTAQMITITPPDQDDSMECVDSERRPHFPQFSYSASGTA
Glycogen synthase kinase-3 alpha (Homo sapiens), sequence (P49840 2-483 limits assumed): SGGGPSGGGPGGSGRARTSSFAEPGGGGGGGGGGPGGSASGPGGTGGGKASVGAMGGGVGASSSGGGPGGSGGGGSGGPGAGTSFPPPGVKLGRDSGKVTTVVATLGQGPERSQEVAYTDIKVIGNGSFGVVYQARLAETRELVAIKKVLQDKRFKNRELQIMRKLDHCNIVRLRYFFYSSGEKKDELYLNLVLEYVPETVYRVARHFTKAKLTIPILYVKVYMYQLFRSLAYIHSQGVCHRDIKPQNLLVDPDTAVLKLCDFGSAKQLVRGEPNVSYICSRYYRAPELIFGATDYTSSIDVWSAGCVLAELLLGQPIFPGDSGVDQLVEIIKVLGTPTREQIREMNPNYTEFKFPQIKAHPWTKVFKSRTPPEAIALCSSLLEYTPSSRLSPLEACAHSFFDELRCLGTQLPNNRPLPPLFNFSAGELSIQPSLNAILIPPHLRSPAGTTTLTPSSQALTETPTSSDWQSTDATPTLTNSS
Serine/threonine-protein kinase PLK3 (Homo sapiens), sequence (Q9H4B4 whole entry, looked up): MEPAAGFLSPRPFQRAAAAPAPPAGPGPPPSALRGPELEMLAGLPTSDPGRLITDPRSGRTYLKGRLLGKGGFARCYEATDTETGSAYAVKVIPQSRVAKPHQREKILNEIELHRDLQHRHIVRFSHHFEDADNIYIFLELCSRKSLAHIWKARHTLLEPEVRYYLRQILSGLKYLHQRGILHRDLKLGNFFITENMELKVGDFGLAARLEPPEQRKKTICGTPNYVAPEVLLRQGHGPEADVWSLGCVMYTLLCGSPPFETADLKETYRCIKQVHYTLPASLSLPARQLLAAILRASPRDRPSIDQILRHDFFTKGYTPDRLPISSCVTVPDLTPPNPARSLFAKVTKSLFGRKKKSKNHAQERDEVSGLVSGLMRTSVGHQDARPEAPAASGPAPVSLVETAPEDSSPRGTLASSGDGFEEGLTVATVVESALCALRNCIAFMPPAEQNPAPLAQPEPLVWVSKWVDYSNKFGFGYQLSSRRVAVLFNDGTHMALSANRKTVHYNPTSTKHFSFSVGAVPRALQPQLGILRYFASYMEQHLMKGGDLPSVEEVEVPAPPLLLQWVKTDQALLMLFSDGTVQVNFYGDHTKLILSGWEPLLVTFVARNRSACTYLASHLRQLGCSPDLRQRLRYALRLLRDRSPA
Ephrin type-A receptor 2 (Homo sapiens), sequence (P29317 whole entry): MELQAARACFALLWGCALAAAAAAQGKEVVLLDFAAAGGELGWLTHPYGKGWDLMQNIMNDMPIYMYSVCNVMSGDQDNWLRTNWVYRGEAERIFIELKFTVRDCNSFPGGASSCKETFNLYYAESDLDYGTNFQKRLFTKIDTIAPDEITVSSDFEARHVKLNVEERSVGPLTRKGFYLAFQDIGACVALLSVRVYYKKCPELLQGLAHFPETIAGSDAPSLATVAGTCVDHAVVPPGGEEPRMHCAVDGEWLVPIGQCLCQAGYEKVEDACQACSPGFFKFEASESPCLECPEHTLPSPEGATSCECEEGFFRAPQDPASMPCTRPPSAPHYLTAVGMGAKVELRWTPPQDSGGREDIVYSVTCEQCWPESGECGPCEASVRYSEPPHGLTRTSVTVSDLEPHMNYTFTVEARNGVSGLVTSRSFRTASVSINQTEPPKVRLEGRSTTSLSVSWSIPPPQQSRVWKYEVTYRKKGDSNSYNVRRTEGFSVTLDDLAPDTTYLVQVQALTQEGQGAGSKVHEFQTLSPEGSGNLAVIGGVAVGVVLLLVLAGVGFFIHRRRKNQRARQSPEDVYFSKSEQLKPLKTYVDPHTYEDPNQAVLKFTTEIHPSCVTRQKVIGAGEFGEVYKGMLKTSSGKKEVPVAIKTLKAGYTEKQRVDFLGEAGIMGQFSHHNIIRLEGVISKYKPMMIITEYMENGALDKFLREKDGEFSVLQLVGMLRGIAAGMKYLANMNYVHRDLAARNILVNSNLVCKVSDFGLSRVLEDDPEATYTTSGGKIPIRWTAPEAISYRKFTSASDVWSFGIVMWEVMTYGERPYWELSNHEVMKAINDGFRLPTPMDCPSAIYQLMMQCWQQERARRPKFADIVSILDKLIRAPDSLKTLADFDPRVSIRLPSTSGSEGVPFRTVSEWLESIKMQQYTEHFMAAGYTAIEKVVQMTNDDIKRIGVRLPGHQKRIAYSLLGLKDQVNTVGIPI
Cyclin-dependent kinase 9 (Homo sapiens), sequence (P50750 whole entry): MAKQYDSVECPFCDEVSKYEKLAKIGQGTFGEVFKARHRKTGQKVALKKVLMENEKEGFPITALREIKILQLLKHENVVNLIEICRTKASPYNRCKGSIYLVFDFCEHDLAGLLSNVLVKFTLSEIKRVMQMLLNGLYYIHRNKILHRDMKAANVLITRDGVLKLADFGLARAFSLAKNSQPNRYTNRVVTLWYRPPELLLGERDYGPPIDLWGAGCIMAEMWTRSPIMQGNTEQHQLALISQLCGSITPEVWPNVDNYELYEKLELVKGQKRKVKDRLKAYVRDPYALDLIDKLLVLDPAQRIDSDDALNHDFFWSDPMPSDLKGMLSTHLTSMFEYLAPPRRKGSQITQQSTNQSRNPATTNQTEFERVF
Serine/threonine-protein kinase 38-like (Homo sapiens), sequence (Q9Y2H1 2-464 limits assumed): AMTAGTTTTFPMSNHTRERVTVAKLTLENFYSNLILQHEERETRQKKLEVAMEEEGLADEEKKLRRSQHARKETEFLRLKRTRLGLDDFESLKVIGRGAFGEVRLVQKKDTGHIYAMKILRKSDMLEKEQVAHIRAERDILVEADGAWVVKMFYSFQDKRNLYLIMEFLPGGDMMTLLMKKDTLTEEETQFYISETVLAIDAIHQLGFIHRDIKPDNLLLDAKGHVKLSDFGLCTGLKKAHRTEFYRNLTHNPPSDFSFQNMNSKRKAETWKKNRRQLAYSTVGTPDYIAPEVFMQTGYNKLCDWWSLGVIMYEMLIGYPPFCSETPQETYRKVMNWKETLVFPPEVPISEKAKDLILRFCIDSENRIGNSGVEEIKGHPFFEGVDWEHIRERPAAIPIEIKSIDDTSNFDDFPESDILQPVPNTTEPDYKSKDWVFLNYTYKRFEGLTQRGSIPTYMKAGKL
Dual specificity tyrosine-phosphorylation-regulated kinase 1B (Homo sapiens), sequence (Q9Y463 whole entry, looked up): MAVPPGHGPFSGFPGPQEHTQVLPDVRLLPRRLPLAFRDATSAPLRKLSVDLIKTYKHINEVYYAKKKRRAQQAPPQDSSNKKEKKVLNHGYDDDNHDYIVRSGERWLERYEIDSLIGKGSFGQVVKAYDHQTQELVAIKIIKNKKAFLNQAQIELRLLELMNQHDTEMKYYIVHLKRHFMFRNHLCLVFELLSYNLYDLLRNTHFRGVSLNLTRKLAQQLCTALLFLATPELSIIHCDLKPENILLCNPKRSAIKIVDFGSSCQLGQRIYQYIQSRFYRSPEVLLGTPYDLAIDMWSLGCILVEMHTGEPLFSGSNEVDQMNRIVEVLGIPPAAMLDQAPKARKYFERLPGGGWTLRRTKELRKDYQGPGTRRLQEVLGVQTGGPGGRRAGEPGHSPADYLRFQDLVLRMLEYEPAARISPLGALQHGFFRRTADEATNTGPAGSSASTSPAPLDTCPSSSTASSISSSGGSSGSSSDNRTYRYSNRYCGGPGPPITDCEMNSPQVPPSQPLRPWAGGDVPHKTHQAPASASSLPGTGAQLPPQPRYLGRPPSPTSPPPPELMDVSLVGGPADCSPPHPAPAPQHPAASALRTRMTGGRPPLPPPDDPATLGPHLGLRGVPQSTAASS

`CNC(=O)c1ccccc1Oc1nc(Nc2cc(OC)c(OC)c(OC)c2)ncc1Br` gave a fold change (FC) [1] of 0.07, a fold change (FC) [2] of 0 and a fold change (FC) [3] of 0. The inhibition [4] was 2%, the fold change (FC) [5] was 0.2 and the fold change (FC) [6] was 0.28.
Work on `CC(C)[C@H](NC(=O)c1cc(-c2cnn3cc(-c4ccc(OCCN5CCCCC5)cc4)cnc23)cs1)C(F)(F)F` yielded a fold change (FC) [7] of 0.74, an inhibition [8] of 9% and an inhibition [9] of 3%.
Work on `O=C(N[C@@H](C1CC1)C(F)(F)F)c1cc(-c2cnn3cc(-c4ccc(F)cc4)cnc23)cs1` yielded an inhibition [10] of 0% and a fold change (FC) [11] of 0.

Source: ChEMBL document CHEMBL5653631, “A Potent and Selective ULK1 Inhibitor Suppresses Autophagy and Sensitizes Cancer Cells to Nutrient Stress” (iScience, 2018)
